Reference: ChEMBL document CHEMBL1154792, “chi-Conopeptide pharmacophore development: toward a novel class of norepinephrine transporter inhibitor (Xen2174) for pain” (J Med Chem, 2009)
Activity calls are given as the source filed them. The calls are words filed in the database; no cut-off is given here. Where a SMILES comes first, the peptide text is derived from it. Bridges are numbered along the chain shown (N, C = ends). [ ]: non-standard residue; d: D form. Pro(3S-OH) = O=C(O)[C@H]1NCC[C@@H]1O; pGlu = O=C1CC[C@@H](C(=O)O)N1

target: Sodium-dependent noradrenaline transporter (Homo sapiens, UniProt P23975); assay: Displacement of [3H]nisoxetine from human NET expressed in COS7 cells; type: cell-based; conditions: COS-7
Sequence (P23975 whole entry): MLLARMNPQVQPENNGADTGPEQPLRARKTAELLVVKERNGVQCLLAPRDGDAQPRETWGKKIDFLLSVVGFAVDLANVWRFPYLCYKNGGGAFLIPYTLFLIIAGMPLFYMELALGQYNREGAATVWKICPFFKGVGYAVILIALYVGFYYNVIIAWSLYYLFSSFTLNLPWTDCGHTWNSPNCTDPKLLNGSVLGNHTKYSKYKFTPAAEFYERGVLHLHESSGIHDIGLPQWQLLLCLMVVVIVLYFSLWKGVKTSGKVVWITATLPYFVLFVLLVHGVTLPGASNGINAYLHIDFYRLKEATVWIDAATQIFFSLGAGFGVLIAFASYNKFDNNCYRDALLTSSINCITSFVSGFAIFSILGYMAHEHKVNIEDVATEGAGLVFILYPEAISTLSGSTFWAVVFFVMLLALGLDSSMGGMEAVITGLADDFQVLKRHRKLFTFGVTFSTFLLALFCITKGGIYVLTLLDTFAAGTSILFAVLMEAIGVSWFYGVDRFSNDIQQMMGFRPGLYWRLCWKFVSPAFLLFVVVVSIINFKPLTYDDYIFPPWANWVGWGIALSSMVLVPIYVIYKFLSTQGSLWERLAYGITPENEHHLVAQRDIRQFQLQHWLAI
Outline: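 Membranes from COS-7 cells transfected with human NET were incubated with [3H]nisoxetine (4.3 nM) with or without peptide (1 nM to 100 μM, triplicate) for 1 h at RT. Filter-retained radioactivity was counted by liquid scintillation, and values are given as pIC50. Data are means of 2–5 experiments in triplicate; peptide concentration was set by calibrated HPLC at 214 nm.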

Compound	Activity
CC(C)C[C@H]1CC(=O)N[C@H]2CSSC[C@H](NC(=O)[C@@H](NC(=O)[C@@H](NC(=O)CNC(=O)[C@@H]3CCC(=O)N3)C(C)C)CSSC[C@@H](C(=O)O)NC(=O)[C@@H]3[C@@H](O)CCN3C(=O)[C@H](Cc3cnc[nH]3)NC2=O)C(=O)NCC(=O)N[C@@H](Cc2ccc(O)cc2)C(=O)N[C@@H](CCCCN)C(=O)N1	Active
CC(C)C[C@@H]1NC(=O)[C@H](CCCCN)NC(=O)[C@H](CCCCN)NC(=O)CNC(=O)[C@@H]2CSSC[C@H](NC1=O)C(=O)N[C@@H](Cc1cnc[nH]1)C(=O)N1CC[C@H](O)[C@H]1C(=O)N[C@H](C(=O)O)CSSC[C@H](NC(=O)[C@@H](NC(=O)CNC(=O)[C@@H]1CCC(=O)N1)C(C)C)C(=O)N2 ([pGlu]GVCCGKKLCH[Pro(3S-OH)]C-OH; disulfide 4-13, 5-10)	inactive
COc1ccc(C[C@@H]2NC(=O)CNC(=O)[C@@H]3CSSC[C@H](NC(=O)[C@H](CC(C)C)NC(=O)[C@H](CCCCN)NC2=O)C(=O)N[C@@H](Cc2cnc[nH]2)C(=O)N2CC[C@H](O)[C@H]2C(=O)N[C@H](C(=O)O)CSSC[C@H](NC(=O)[C@@H](NC(=O)CNC(=O)[C@@H]2CCC(=O)N2)C(C)C)C(=O)N3)cc1	Active
CC(C)C[C@@H]1NC(=O)[C@H](CCCCN)NC(=O)[C@H](Cc2ccc(O)cc2)NC(=O)CNC(=O)[C@@H]2CSSC[C@H](NC1=O)C(=O)N[C@@H](Cc1ccco1)C(=O)N1CC[C@H](O)[C@H]1C(=O)N[C@H](C(=O)O)CSSC[C@H](NC(=O)[C@@H](NC(=O)CNC(=O)[C@@H]1CCC(=O)N1)C(C)C)C(=O)N2	Active
CC(C)C[C@@H]1NC(=O)[C@H](CCCCN)NC(=O)[C@H](Cc2ccc(O)cc2)NC(=O)CNC(=O)[C@H]2CSSC[C@@H](NC1=O)C(=O)N[C@@H](Cc1cnc[nH]1)C(=O)N1CC[C@H](O)[C@H]1C(=O)N[C@H](C(=O)O)CSSC[C@H](NC(=O)[C@@H](NC(=O)CNC(=O)[C@@H]1CCC(=O)N1)C(C)C)C(=O)N2	inactive
CCCC[C@@H]1NC(=O)[C@H](CCCCN)NC(=O)[C@H](Cc2ccc(O)cc2)NC(=O)CNC(=O)[C@@H]2CSSC[C@H](NC1=O)C(=O)N[C@@H](Cc1cnc[nH]1)C(=O)N1CC[C@H](O)[C@H]1C(=O)N[C@H](C(=O)O)CSSC[C@H](NC(=O)[C@@H](NC(=O)CNC(=O)[C@@H]1CCC(=O)N1)C(C)C)C(=O)N2	Active
CC(C)C[C@@H]1NC(=O)[C@H](CCCCN)NC(=O)[C@H](CCC(N)=O)NC(=O)CNC(=O)[C@@H]2CSSC[C@H](NC1=O)C(=O)N[C@@H](Cc1cnc[nH]1)C(=O)N1CC[C@H](O)[C@H]1C(=O)N[C@H](C(=O)O)CSSC[C@H](NC(=O)[C@@H](NC(=O)CNC(=O)[C@@H]1CCC(=O)N1)C(C)C)C(=O)N2 ([pGlu]GVCCGQKLCH[Pro(3S-OH)]C-OH; disulfide 4-13, 5-10)	inactive
CC(C)C[C@@H]1NC(=O)[C@H](CCCCN)NC(=O)[C@H](C(c2ccccc2)c2ccccc2)NC(=O)CNC(=O)[C@@H]2CSSC[C@H](NC1=O)C(=O)N[C@@H](Cc1cnc[nH]1)C(=O)N1CC[C@H](O)[C@H]1C(=O)N[C@H](C(=O)O)CSSC[C@H](NC(=O)[C@@H](NC(=O)CNC(=O)[C@@H]1CCC(=O)N1)C(C)C)C(=O)N2	inactive
CC(C)[C@H](NC(=O)CNC(=O)[C@@H]1CCC(=O)N1)C(=O)N[C@H]1CSSC[C@@H](C(=O)O)NC(=O)[C@@H]2[C@@H](O)CCN2C(=O)[C@H](Cc2cnc[nH]2)NC(=O)[C@@H]2CSSC[C@H](NC1=O)C(=O)NCC(=O)N[C@@H](Cc1ccc(O)cc1)C(=O)N[C@@H](CCCCN)C(=O)N[C@@H](C(C)C)C(=O)N2 ([pGlu]GVCCGYKVCH[Pro(3S-OH)]C-OH; disulfide 4-13, 5-10)	inactive
COc1ccc(C[C@@H]2NC(=O)CNC(=O)[C@@H]3CSSC[C@H](NC(=O)[C@H](CC(C)C)NC(=O)[C@H](CCCCN)NC(=O)[C@H](Cc4ccc(O)cc4)NC2=O)C(=O)N[C@@H](Cc2c[nH]c4ccccc24)C(=O)N2CC[C@H](O)[C@H]2C(=O)N[C@H](C(=O)O)CSSC[C@H](NC(=O)[C@@H](NC(=O)CNC(=O)[C@@H]2CCC(=O)N2)C(C)C)C(=O)N3)cc1 ([pGlu]GVCCGY(Me)YKLCW[Pro(3S-OH)]C-OH; disulfide 4-14, 5-11)	Active
CC(C)C[C@@H]1NC(=O)[C@H](CCCCN)NC(=O)[C@H](Cc2cccs2)NC(=O)CNC(=O)[C@@H]2CSSC[C@H](NC1=O)C(=O)N[C@@H](Cc1cnc[nH]1)C(=O)N1CC[C@H](O)[C@H]1C(=O)N[C@H](C(=O)O)CSSC[C@H](NC(=O)[C@@H](NC(=O)CNC(=O)[C@@H]1CCC(=O)N1)C(C)C)C(=O)N2	inactive
COc1ccc(C[C@H]2NC(=O)[C@H](Cc3cnc[nH]3)NC(=O)[C@@H]3CSSC[C@H](NC(=O)[C@@H](NC(=O)[C@@H](NC(=O)CNC(=O)[C@@H]4CCC(=O)N4)C(C)C)CSSC[C@@H](C(=O)O)NC2=O)C(=O)NCC(=O)N[C@@H](Cc2ccc(O)cc2)C(=O)N[C@@H](CCCCN)C(=O)N[C@@H](CC(C)C)C(=O)N3)cc1	Active
CC(C)C[C@@H]1NC(=O)[C@H](CCCCN)NC(=O)[C@H](CC2CCCCC2)NC(=O)CNC(=O)[C@@H]2CSSC[C@H](NC1=O)C(=O)N[C@@H](Cc1cnc[nH]1)C(=O)N1CC[C@H](O)[C@H]1C(=O)N[C@H](C(=O)O)CSSC[C@H](NC(=O)[C@@H](NC(=O)CNC(=O)[C@@H]1CCC(=O)N1)C(C)C)C(=O)N2	inactive
CC(C)C[C@@H]1NC(=O)[C@H](CCCCN)NC(=O)[C@H](CO)NC(=O)CNC(=O)[C@@H]2CSSC[C@H](NC1=O)C(=O)N[C@@H](Cc1cnc[nH]1)C(=O)N1CC[C@H](O)[C@H]1C(=O)N[C@H](C(=O)O)CSSC[C@H](NC(=O)[C@@H](NC(=O)CNC(=O)[C@@H]1CCC(=O)N1)C(C)C)C(=O)N2 ([pGlu]GVCCGSKLCH[Pro(3S-OH)]C-OH; disulfide 4-13, 5-10)	inactive
CC(C)C[C@@H]1NC(=O)[C@H](CCCCN)NC(=O)[C@H](Cc2ccc(O)cc2)NC(=O)CNC(=O)[C@@H]2CSSC[C@H](NC1=O)C(=O)N[C@@H](Cc1ccc(O)cc1)C(=O)N1CC[C@H](O)[C@H]1C(=O)N[C@H](C(=O)O)CSSC[C@H](NC(=O)[C@@H](NC(=O)CNC(=O)[C@@H]1CCC(=O)N1)C(C)C)C(=O)N2 ([pGlu]GVCCGYKLCY[Pro(3S-OH)]C-OH; disulfide 4-13, 5-10)	Active
CC(C)C[C@@H]1NC(=O)[C@H](CCCCN)NC(=O)[C@H](Cc2c[nH]c3ccccc23)NC(=O)CNC(=O)[C@@H]2CSSC[C@H](NC1=O)C(=O)N[C@@H](Cc1cnc[nH]1)C(=O)N1CC[C@H](O)[C@H]1C(=O)N[C@H](C(=O)O)CSSC[C@H](NC(=O)[C@@H](NC(=O)CNC(=O)[C@@H]1CCC(=O)N1)C(C)C)C(=O)N2	inactive
CC(C)C[C@@H]1NC(=O)[C@H](CCCCN)NC(=O)[C@H](Cc2ccc(O)cc2)NC(=O)CNC(=O)[C@@H]2CSSC[C@@H](NC1=O)C(=O)N[C@@H](Cc1cnc[nH]1)C(=O)N1CC[C@H](O)[C@H]1C(=O)N[C@H](C(=O)O)CSSC[C@H](NC(=O)[C@@H](NC(=O)CNC(=O)[C@@H]1CCC(=O)N1)C(C)C)C(=O)N2	inactive
CC(C)C[C@@H]1NC(=O)[C@H](CCCCN)NC(=O)[C@H](Cc2ccc(O)cc2)NC(=O)CNC(=O)[C@@H]2CSSC[C@H](NC1=O)C(=O)N[C@@H](Cc1cnc[nH]1)C(=O)N1CC[C@H](O)[C@H]1C(=O)N[C@@H](C(=O)O)CSSC[C@H](NC(=O)[C@@H](NC(=O)CNC(=O)[C@@H]1CCC(=O)N1)C(C)C)C(=O)N2	inactive
